ChEMBL document CHEMBL1146851, “Discovery of 2-pyrimidyl-5-amidothiophenes as potent inhibitors for AKT: synthesis and SAR studies” (Bioorg Med Chem Lett, 2006)
Calls of active or inactive are those of the source. The rule behind the calls is not given here.

Experiments:
[1] = molecular target: T1, RAC-gamma serine/threonine-protein kinase (Homo sapiens, UniProt Q9Y243); test: Inhibition of AKT3 in presence of 0.2 uM ATP
Method in brief: (§1)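 Biochemical kinase IC50s, each run with ATP at or below its Km.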

[2] = molecular target: RAC-alpha serine/threonine-protein kinase (Homo sapiens, UniProt P31749); test: Inhibition of AKT1; method in brief: as §1
Chain of RAC-alpha serine/threonine-protein kinase (P31749 whole entry): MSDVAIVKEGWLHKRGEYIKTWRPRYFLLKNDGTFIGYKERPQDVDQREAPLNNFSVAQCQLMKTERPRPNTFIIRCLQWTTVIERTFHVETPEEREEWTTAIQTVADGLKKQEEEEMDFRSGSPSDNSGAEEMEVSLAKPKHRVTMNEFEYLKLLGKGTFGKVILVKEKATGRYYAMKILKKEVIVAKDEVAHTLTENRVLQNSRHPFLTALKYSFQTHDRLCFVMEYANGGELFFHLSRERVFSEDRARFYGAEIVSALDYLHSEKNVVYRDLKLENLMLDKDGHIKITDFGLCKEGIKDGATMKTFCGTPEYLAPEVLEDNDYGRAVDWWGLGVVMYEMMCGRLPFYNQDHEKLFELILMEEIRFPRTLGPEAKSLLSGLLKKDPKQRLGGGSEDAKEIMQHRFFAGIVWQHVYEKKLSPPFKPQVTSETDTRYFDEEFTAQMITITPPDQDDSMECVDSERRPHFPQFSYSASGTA

[3] = molecular target: T1, RAC-gamma serine/threonine-protein kinase; test: Inhibition of AKT3
Method in brief: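 Kinase IC50 determined in a biochemical kinase assay with ATP at or below its Km.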

[4] = molecular target: Protein kinase C alpha type (Homo sapiens, UniProt P17252); test: Inhibition of PKCa
[5] = molecular target: T2, Serine/threonine-protein kinase AKT (Homo sapiens, UniProt P31751+Q9Y243+P31749); test: Activity against AKT-mediated GSK3 S9P phosphorylation in human DOV13 cell line; format: functional, cell-based
[6] = molecular target: T3, cAMP-dependent protein kinase (PKA) (Homo sapiens, UniProt P22694+P17612+P22612); test: Inhibitory activity against PKA in human UACC903 cell line at 10 nM; format: functional, cell-based; conditions: UACC-903
Method in brief: (§2)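 UACC903 melanoma cells were pre-incubated with the test compound at various concentrations for 45 min, then stimulated with 7 μM forskolin for 15 min before lysis. Lysates were Western blotted for phospho-VASP as the PKA read-out, with phospho-MDM2 as the AKT read-out.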

[7] = molecular target: Calcium/calmodulin-dependent protein kinase type II subunit alpha (Homo sapiens, UniProt Q9UQM7); test: Inhibition of CamK2alpha
Chain of Calcium/calmodulin-dependent protein kinase type II subunit alpha (Q9UQM7 whole entry): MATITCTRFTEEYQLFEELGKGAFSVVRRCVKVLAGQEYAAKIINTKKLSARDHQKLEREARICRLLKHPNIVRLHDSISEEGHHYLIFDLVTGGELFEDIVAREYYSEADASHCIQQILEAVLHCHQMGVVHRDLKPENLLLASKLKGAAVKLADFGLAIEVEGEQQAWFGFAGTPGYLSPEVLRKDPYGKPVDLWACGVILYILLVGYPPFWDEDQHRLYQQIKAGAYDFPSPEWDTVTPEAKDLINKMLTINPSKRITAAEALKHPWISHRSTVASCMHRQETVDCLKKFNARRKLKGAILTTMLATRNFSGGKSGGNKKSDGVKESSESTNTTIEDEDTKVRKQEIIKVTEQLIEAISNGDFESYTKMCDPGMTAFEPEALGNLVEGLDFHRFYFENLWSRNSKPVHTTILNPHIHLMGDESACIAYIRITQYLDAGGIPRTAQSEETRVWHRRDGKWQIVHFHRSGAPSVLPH
Method in brief: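 IC50 from an in vitro kinase assay with ATP at or below its Km.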

[8] = molecular target: T3, cAMP-dependent protein kinase (PKA); test: Inhibition of PKA; format: protein assay; method in brief: as §1
[9] = molecular target: T3, cAMP-dependent protein kinase (PKA); test: Inhibitory activity against PKA in human UACC903 cell line at 33 nM; format: functional, cell-based; conditions: UACC-903; method in brief: as §2
[10] = molecular target: Mast/stem cell growth factor receptor Kit (Homo sapiens, UniProt P10721); test: Inhibition of Kit
Chain of Mast/stem cell growth factor receptor Kit (P10721 whole entry): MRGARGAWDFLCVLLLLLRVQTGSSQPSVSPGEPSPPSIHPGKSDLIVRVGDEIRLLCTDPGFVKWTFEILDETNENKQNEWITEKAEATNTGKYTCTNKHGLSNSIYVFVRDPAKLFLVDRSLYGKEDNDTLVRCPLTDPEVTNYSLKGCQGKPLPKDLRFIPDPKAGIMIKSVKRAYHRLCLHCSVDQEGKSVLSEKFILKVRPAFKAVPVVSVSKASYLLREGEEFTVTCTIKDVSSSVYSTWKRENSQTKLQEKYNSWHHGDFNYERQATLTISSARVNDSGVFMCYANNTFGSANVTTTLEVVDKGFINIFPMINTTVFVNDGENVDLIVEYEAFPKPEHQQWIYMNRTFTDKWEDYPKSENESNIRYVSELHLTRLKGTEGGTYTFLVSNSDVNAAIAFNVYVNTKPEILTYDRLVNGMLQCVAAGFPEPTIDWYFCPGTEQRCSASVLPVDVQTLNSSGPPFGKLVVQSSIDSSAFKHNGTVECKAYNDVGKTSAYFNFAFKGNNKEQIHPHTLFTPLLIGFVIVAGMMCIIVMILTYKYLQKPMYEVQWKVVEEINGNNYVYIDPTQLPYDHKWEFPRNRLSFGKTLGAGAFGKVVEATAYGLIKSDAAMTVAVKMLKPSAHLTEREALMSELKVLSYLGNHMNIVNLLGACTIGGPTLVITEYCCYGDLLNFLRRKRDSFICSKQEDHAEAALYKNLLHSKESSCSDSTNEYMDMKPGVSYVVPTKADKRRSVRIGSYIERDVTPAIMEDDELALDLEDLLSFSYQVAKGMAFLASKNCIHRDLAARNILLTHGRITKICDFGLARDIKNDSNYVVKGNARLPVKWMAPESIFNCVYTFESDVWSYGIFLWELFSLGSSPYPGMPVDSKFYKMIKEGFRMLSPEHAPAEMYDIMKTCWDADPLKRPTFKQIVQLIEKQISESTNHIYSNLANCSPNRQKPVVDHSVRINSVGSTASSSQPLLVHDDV

[11] = molecular target: Mitogen-activated protein kinase 3 (Homo sapiens, UniProt P27361); test: Inhibition of ERK1; method in brief: as §1
Chain of Mitogen-activated protein kinase 3 (P27361 whole entry): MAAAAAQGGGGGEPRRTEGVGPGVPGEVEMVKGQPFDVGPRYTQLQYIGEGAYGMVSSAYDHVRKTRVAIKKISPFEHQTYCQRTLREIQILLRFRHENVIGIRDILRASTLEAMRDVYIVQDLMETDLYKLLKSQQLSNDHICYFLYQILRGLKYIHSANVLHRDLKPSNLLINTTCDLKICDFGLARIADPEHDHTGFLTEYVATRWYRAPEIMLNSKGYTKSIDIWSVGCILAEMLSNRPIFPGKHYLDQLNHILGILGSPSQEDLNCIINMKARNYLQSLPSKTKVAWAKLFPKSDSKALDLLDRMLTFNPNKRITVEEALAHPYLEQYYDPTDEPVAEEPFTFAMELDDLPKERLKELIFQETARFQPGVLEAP

[12] = molecular target: T2, Serine/threonine-protein kinase AKT; test: Activity against AKT-mediated PRAS40 T246P phosphorylation in human DOV13 cell line; format: functional, cell-based
[13] = molecular target: T2, Serine/threonine-protein kinase AKT; test: Activity against AKT-mediated S6RP S235/236P phosphorylation in human DOV13 cell line; format: functional, cell-based
[14] = molecular target: Hepatocyte growth factor receptor (Homo sapiens, UniProt P08581); test: Inhibition of Met; method in brief: as §1
Chain of Hepatocyte growth factor receptor (P08581 whole entry): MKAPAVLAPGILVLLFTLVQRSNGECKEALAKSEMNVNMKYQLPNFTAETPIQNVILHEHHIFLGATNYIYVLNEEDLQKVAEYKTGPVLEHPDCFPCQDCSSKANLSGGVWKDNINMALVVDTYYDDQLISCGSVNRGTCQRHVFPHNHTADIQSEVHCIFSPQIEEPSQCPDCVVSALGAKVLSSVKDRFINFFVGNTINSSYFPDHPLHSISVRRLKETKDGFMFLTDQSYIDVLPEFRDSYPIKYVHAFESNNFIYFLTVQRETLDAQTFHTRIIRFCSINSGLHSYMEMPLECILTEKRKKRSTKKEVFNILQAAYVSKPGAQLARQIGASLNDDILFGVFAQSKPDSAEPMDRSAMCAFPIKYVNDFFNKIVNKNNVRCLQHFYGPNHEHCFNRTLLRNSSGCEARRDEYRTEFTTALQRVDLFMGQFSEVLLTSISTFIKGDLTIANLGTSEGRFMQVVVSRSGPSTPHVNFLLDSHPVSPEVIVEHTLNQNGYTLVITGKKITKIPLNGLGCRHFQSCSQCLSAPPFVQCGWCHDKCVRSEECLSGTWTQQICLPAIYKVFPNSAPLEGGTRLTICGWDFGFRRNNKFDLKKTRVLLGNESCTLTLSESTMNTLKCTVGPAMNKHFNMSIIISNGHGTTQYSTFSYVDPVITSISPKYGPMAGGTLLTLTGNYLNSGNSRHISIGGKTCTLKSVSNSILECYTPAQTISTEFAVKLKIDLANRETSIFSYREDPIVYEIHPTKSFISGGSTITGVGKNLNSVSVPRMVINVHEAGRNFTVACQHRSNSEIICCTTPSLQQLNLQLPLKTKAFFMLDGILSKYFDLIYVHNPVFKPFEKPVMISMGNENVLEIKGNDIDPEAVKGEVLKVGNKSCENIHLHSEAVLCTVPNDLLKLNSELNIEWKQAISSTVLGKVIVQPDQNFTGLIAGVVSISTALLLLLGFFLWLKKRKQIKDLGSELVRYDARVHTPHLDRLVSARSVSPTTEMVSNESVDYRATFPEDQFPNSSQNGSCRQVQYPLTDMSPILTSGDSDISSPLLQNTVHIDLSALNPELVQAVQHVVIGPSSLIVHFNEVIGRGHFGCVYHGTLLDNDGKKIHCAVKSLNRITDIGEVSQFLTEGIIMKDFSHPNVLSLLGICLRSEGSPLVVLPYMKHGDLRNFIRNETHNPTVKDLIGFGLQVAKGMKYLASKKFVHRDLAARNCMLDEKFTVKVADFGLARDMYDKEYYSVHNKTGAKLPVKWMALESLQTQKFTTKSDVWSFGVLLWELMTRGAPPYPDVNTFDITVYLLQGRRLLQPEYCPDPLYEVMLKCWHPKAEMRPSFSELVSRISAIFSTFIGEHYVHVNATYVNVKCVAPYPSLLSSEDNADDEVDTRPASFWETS

[15] = molecular target: RAF proto-oncogene serine/threonine-protein kinase (Homo sapiens, UniProt P04049); test: Inhibition of RAF1; method in brief: as §1
DOV13 = test: Antiproliferative activity against human DOV13 cell line; format: functional, cell-based

T1 sequence (Q9Y243 whole entry): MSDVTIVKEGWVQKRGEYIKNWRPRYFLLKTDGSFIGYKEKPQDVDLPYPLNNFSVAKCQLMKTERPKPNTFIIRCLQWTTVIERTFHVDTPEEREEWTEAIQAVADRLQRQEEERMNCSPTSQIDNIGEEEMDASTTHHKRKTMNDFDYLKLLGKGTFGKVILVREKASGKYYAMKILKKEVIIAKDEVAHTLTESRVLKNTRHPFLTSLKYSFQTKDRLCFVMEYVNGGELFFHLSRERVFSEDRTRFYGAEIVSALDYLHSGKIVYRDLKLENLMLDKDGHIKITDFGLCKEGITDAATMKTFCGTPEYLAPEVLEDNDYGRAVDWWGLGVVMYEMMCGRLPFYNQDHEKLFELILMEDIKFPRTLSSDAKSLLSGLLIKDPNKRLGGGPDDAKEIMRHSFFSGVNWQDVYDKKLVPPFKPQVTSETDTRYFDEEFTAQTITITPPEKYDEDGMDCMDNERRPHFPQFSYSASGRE

IC50 [1] [nM]	Structure (SMILES)	other results
7400	CNc1nccc(-c2ccc(NC(=O)OCc3ccc(F)cc3)s2)n1	–
2400	CNc1nccc(-c2ccc(C(=O)N[C@@H](Cc3ccc(Cl)cc3Cl)C(=O)OC)s2)n1	–
2600	CNc1nccc(-c2ccc(C(=O)NCCc3ccc(Br)cc3)s2)n1	–
7000	CNc1nccc(-c2ccc(C(=O)NCCN(C)C)s2)n1	–
5000	CNc1nccc(-c2ccc(C(=O)NCCc3ccccc3)s2)n1	–
4700	CNc1nccc(-c2ccc(C(=O)NCc3ccc(F)cc3)s2)n1	–
1000	CCC(CNC(=O)c1ccc(-c2ccnc(NC)n2)s1)c1ccc(Cl)cc1Cl (stereo unspecified)	–
> 25000	CNc1nccc(-c2ccc(S(=O)(=O)NCCc3ccc(Cl)cc3Cl)s2)n1	–
> 25000	CNc1nccc(-c2ccc(C(=O)NCCc3ccc(C)cc3)s2)n1	–
1300	CNc1nccc(-c2ccc(C(=O)NCCN)s2)n1	–
610	Nc1nccc(-c2ccc(C(=O)NCCc3ccc(Cl)cc3Cl)s2)n1	–
27	CNc1nccc(-c2ccc(C(=O)N[C@H](CCN)Cc3ccc(Cl)cc3Cl)s2)n1	–
> 25000	CNc1nccc(-c2ccc(C(=O)NCC(c3ccccc3)c3ccccc3)s2)n1	–
2800	CNc1nccc(-c2ccc(C(=O)NC[C@@H](N)c3ccccc3)s2)n1	–
19000	CNc1nccc(-c2ccc(C(=O)NCCc3ccc(S(N)(=O)=O)cc3)s2)n1	–
3000	CNc1nccc(-c2ccc(C(=O)NCCc3ccc(F)cc3)s2)n1	–
> 25000	CN(C)c1nccc(-c2ccc(C(=O)NCCc3ccc(Cl)cc3Cl)s2)n1	–
5400	CNc1nccc(-c2ccc(C(=O)NCCc3cccc(Cl)c3)s2)n1	–
> 25000	CNc1nccc(-c2ccc(C(=O)Nc3ccc(F)cc3)s2)n1	–

IC50 [1] [nM]	Structure (SMILES)	other results
> 25000	CNc1nccc(-c2ccc(C(=O)NCCc3ccncc3)s2)n1	–
1100	CNc1nccc(-c2ccc(C(=O)NCCc3ccc(Cl)cc3)s2)n1	–
5200	CNc1nccc(-c2ccc(CNCCc3ccc(Cl)cc3Cl)s2)n1	–
990	CNc1nccc(-c2ccc(C(=O)NCCc3ccc(Cl)cc3Cl)s2)n1	–
1500	CCNc1nccc(-c2ccc(C(=O)NCCc3ccc(Cl)cc3Cl)s2)n1	–
2300	CNc1nccc(-c2ccc(NC(=O)CCc3ccc(F)cc3)s2)n1	–
2100	CNc1nccc(-c2ccc(NC(=O)NCc3ccc(Cl)cc3Cl)s2)n1	–
–	CNc1nccc(-c2ccc(C(=O)N[C@H](CN)Cc3ccc(Cl)cc3Cl)s2)n1	IC50 [2]: 6 nM; IC50 [3]: 3 nM; IC50 [4]: 66 nM; EC50 [5]: 320 nM; Activity [6]: Active; IC50 [7]: 8 µM; IC50 [8]: 0.1 nM; Activity [9]: Active; IC50 [10]: 110 nM; IC50 [11]: 400 nM; EC50 [12]: 160 nM; EC50 [13]: 370 nM; IC50 [14]: 1100 nM; IC50 [15]: > 10 µM; EC50 (DOV13): 1000 nM
> 25000	CCCNc1nccc(-c2ccc(C(=O)NCCc3ccc(Cl)cc3Cl)s2)n1	–
> 25000	CNc1nccc(-c2ccc(C(=O)NCCc3ccc(OC)cc3)s2)n1	–
240	CNc1nccc(-c2ccc(C(=O)N[C@@H](CN)Cc3ccc(Cl)cc3Cl)s2)n1	–
11	CNc1nccc(-c2ccc(C(=O)N[C@@H](Cc3ccc(Cl)cc3Cl)CN(C)C)s2)n1	–
18000	CNc1nccc(-c2ccc(C(=O)NCCCc3ccc(F)cc3)s2)n1	–
2900	CNc1nccc(-c2ccc(C(=O)NCCc3ccccc3Cl)s2)n1	–
820	CNc1nccc(-c2ccc(C(=O)N[C@H](C)Cc3ccc(Cl)cc3Cl)s2)n1	–
280	CNc1nccc(-c2ccc(C(=O)N[C@H](CO)Cc3ccc(Cl)cc3Cl)s2)n1	–
660	CNc1nccc(-c2ccc(C(=O)NCC(C)c3ccc(Cl)cc3Cl)s2)n1 (stereo unspecified)	–
4.8	CNc1nccc(-c2ccc(C(=O)NC(CN)Cc3ccc(Cl)cc3Cl)s2)n1 (stereo unspecified)	–
